Assay results gathered from unrelated publications.
Mode: agonist
AHR: Aryl hydrocarbon receptor (AHR, Homo sapiens, UniProt P35869)
MC5R: Melanocortin receptor 5 (MC5R, Homo sapiens, UniProt P33032)
ADRB2: Beta-2 adrenergic receptor (ADRB2, Homo sapiens, UniProt P07550)
CNR2: Cannabinoid receptor 2 (CNR2, Homo sapiens, UniProt P34972)

COC(=O)c1cccc(C(=O)c2c[nH]c3ccc(Cl)cc23)n1 — EC50 (AHR; reporter gene, luciferase): 0.032 µM
CSCC[C@H](NC(=O)[C@@H](NC(=O)[C@@H](N)Cc1ccc(O)cc1)C(C)C)C(=O)NCC(=O)N[C@@H](Cc1c[nH]cn1)C(=O)N[C@@H](Cc1ccccc1)C(=O)N[C@@H](CCCNC(=N)N)C(=O)N[C@@H](Cc1c[nH]c2ccccc12)C(=O)N[C@@H](CC(=O)O)C(=O)N[C@@H](CCCNC(=N)N)C(=O)O — EC50 (MC5R; reporter gene): 7.36 µM
COC(=O)c1ccccc1C(=O)c1c[nH]c2ccccc12 — EC50 (AHR; reporter gene, luciferase): > 10 µM
Cc1ccc(-n2c(C)ccc2C)c2c1CC(C)(C)O2 — EC50 (ADRB2; calcium signal, fluorescence): 65 µM
CC1CCN(C(NC(=O)c2ccc(C(C)(C)C)cc2)C(Cl)(Cl)Cl)CC1 (stereo not drawn) — EC50 (CNR2; cAMP, TR-FRET): 0.0501 µM
CC(C)OC(=O)c1cccc(C(=O)c2c[nH]c3ccccc23)n1 — EC50 (AHR; reporter gene, luciferase): > 10 µM
c1ccc(Nc2nc3ccccc3nc2Nc2ccccc2)cc1 — EC50 (CNR2; cAMP, TR-FRET): 0.0251 µM
N=C(N)NCCC[C@H](NC(=O)[C@H](Cc1ccccc1)NC(=O)[C@@H](N)Cc1cnc[nH]1)C(=O)N[C@@H](Cc1c[nH]c2ccccc12)C(=O)O — EC50 (MC5R; reporter gene): > 100 µM
COc1ccc(CNC(=S)NC(C)(C)C)cc1 — EC50 (ADRB2; calcium signal, fluorescence): 1.9 µM
CCOC(=O)[C@](CC)(CCCS(=O)(=O)CCOCCOCCNC(=O)OC(C)(C)C)NC(=O)c1ccc(C2CC2)c(Cc2ccc(F)cc2)n1 — EC50 (CNR2; cAMP): 0.017 µM
O=c1ccn([C@@H]2O[C@H](COP(=O)(O)OP(=O)(O)O)[C@@H](O)[C@H]2O)c(=O)[nH]1 — EC50 (P2Y purinoceptor 6 (P2RY6, Homo sapiens, UniProt Q15077); inositol phosphate): 0.295 µM
CSCC[C@H](NC(=O)[C@@H](NC(=O)[C@@H](N)Cc1ccc(O)cc1)C(C)C)C(=O)NCC(=O)N[C@@H](Cc1c[nH]cn1)C(=O)N[C@@H](Cc1ccccc1)C(=O)N[C@@H](CCCNC(=N)N)C(=O)N[C@@H](Cc1c[nH]c2ccccc12)C(=O)O — EC50 (MC5R; reporter gene): 23.9 µM
